Screens (PubChem)
Most compounds without a hit are left out; they make up all but 2.3% or so of the library.
STEP inh: STEP (human) phosphatase inhibition. P54829. recombinant STEP, OMFP fluorogenic substrate, fluorescence. AID 588621. actives 0.25% (n = 360,000). inhibition, % at 20 µM;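 active = inhibition at 20 µM, scaled per plate between control wells, above about 37%, limit read from the data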;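 also: 0% = DMSO with enzyme and substrate and 100% = substrate only without enzyme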
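System: STEP phosphatase, cell-free reaction; Buffer or medium: Bis-Tris pH 6.0 buffer with DTT, detergent; Incubation: 20 min at room temperature, dark; Measured by: fluorescence, 480/540 nm.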
NadD block: blocks S. aureus nicotinate mononucleotide adenylyltransferase. purified NadD enzyme, colorimetric absorbance read-out. inhibition, % at 20 µM. actives 0.78% (n = 360,000). AID 602399; in the data active = inhibition above about 26%
DNMT1 inh: blocks human DNA methyltransferase DNMT1; DNMT1 molecular beacon, Hinp1I cleavage, fluorescence; inhibition (reported as % activation of signal), % at 10 µM; actives 0.83% (n = 360,000); AID 588458; in the data active = inhibition above about 50%
Scp-1 inhibitor: Scp-1 (human) phosphatase inhibition. Q9GZU7. Recombinant Scp1, phosphopeptide, malachite green phosphate absorbance. inhibition, % at 20 µM. actives 0.88% (n = 340,000). AID 493091;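 active = inhibition above about 50% at 20 µM, limit read from the data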;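 also: plate controls were DMSO wells with enzyme for no effect and wells lacking enzyme for full effect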
Target sequence (Q9GZU7 76-261 limits assumed): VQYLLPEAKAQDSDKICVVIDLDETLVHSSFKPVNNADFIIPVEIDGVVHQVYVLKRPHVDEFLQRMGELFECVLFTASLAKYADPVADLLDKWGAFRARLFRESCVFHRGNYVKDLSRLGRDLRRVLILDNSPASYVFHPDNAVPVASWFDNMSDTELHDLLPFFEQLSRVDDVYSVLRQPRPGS
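Test system: SCP-1 catalytic domain; Buffer or medium: Acidic Tris acetate buffer with magnesium and detergent; Also added: Phosphorylated 17-residue peptide substrate; Compound: single 20 µM dose, 1% DMSO; Schedule: enzyme reaction 45 min at room temperature, colour 5 min, stabilisation 30 min; Signal: Phosphate-binding colour reagent, absorbance read at 630 nm.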
SUMO1-SIM PPI: SUMO1-SIM interaction modulation; SUMO1 binding to a labelled peptide, TR-FRET, 1 h; inhibition, % at 20 µM; actives 0.33% (n = 360,000); in the data active = inhibition above about 37%
Target sequence (P63165 whole entry, looked up): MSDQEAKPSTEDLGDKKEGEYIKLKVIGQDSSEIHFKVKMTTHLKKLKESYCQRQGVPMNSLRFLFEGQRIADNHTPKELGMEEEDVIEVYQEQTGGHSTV
LMPTP block: blocks human LMPTP phosphatase | P24666 | recombinant LMPTP-A, OMFP fluorogenic substrate, fluorescence intensity | inhibition, % at 20 µM | actives 0.22% (n = 360,000);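 active = compounds that cut the enzyme signal by at least half of the control window in the single-dose screen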;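 also: plate controls were DMSO wells with enzyme plus substrate for no effect and substrate without enzyme for full effect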
Target sequence (P24666 whole entry, looked up): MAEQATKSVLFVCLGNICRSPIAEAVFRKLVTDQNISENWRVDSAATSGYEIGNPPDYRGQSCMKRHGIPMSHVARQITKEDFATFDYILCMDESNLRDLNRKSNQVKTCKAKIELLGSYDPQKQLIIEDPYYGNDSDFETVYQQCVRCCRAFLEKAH
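Test system: LMPTP-A, protein tyrosine phosphatase of low molecular weight; Input: 0.625 nM enzyme; Incubation: 50 min dark incubation at room temperature; Signal: endpoint fluorescence intensity from OMFP dephosphorylation; Read-out basis: % inhibition versus control wells.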
Numbers without * were called inactive; i = inactive; . = no result given; + = active, no number; ! = not confirmed by another sample.

SMILES	STEP inh	NadD block	DNMT1 inh	Scp-1 inhibitor	SUMO1-SIM PPI	LMPTP block
O=[N+]([O-])c1nn(-c2cccc(Cl)c2)n(O)c1=NCc1cccnc1	0.0	6.4	0.1	9.0	42.5*	-0.2
O=C(CCCN1C(=O)/C(=C/c2cccs2)SC1=S)NNC(=O)c1ccccc1O	-3.4	27.8*	-1.9	0.7	-0.5	0.2
O=C1NC(=S)S/C1=C\c1ccc(SCc2ccco2)o1	50.1*	24.0	103.1*	77.2*	83.0*	76.1*
Cn1c(SCC(=O)NCC2CCCO2)nc2c(c1=O)SCC2 (centres undefined)	1.7	-1.0	-0.5	-5.5	-4.7	-1.1
Cc1cc2ccccn2c1C(=O)c1ccc(Cl)cc1	4.3	-6.6	1.8	-1.8	-18.5	2.6
Cc1ccccc1OCC(=O)Nc1ccc(N2CCN(C)CC2)c(Cl)c1	-3.3	-7.7	0.8	-7.7	6.3	2.0
CCOc1ccc(CCNC(=O)CN2C(=O)NC3(CCCCCC3)C2=O)cc1OCC	0.9	0.7	1.8	-6.5	47.6*	-1.2
CCOC(=O)c1ccc(NC(=O)c2c(N)n(Cc3ccccc3)c(=O)[nH]c2=O)cc1	0.2	7.5	49.2	-3.0	46.4*	-0.6
Clc1ccc(-c2cnc3n2CCCCC3)cc1	-0.3	-2.0	0.8	2.6	42.9*	0.4
Cc1cccc(C(=O)OCC(=O)NCc2cccs2)c1	-0.6	-2.8	2.5	-0.5	1.1	-1.6
Cc1cc(C)c2[nH]c(=O)c(CN(Cc3cccs3)C(=S)NCc3ccco3)cc2c1	2.4	15.4	-8.4	-10.1	4.9	2.1
NC(=O)Cn1nnc(-c2ccc(CN3CCCCC3)cc2)n1	1.2	-4.7	3.2	-1.4	58.1*	0.1
CCN(C(=O)COC(=O)C(c1ccccc1)c1ccccc1)c1c(N)n(Cc2ccccc2)c(=O)[nH]c1=O	3.2	12.3	-1.0	-10.2	2.6	1.2
COc1ccc(-c2ccc(N3C(c4ccsc4)=Cc4ccc(F)cc4C3c3c[nH]c4ccccc34)cc2)cc1 (centres undefined)	.	25.8	.	.	-25.4	3.8
Cc1cc(C)nc(/N=c2/ssnc2Cl)c1	4.8	9.2	-13.9	-3.6	20.3	78.8*
Cc1cc(=O)oc2cc(OCc3ccc(C(=O)OCC(=O)NC4CCS(=O)(=O)C4)cc3)ccc12 (centres undefined)	5.6	-1.0	19.6	49.8	56.9*	13.2
CN1CCN(CC(=O)c2ccccc2F)CC1	0.0	-4.5	-2.8	-15.4	-0.8	-4.1
CCN(CC)c1ccc2cc(C(N)=O)c(=O)oc2c1	-5.6	0.4	0.7	8.6	-22.4	-0.9
COc1ccccc1/C=C1\SC(=S)N(CCC(=O)NNC(=O)c2ccccc2O)C1=O	-0.4	31.7*	-0.9	-9.5	0.8	0.7
O=C(O)c1ccc(-c2nc(-c3ccccc3)c(-c3cccs3)[nH]2)cc1	-3.6	-5.7	0.2	-15.5	13.4	-0.3
O=C(NC1CCCC1)c1cnn2c(C(F)(F)F)cc(-c3ccc4c(c3)OCO4)nc12	-1.1	-1.2	51.5*	-5.2	-2.2	1.5
COC(=O)c1ccc(NC(=O)Nc2ccc([N+](=O)[O-])cc2)cc1	23.9	-6.5	0.5	8.1	0.0	84.7*
Cc1ccc(-c2ccc(/C=N/NC(N)=S)o2)cc1	4.1	9.3	-34.5	2.3	-19.5	1.2
CCSC1=N/C(=C\c2ccc(-c3ccccc3[N+](=O)[O-])o2)C(=O)S1	1.4	14.2	-2.7	-19.6	-0.8	5.1
Cn1nc(N2CCN(S(=O)(=O)c3ccccc3)CC2)c(=O)n(C)c1=O	0.7	-1.3	0.8	-0.7	-2.5	-1.4
SMILES	STEP inh	NadD block	DNMT1 inh	Scp-1 inhibitor	SUMO1-SIM PPI	LMPTP block
O=C(O)CSc1ncnc2sc(-c3ccccc3)cc12	-2.8	-3.2	-0.6	-0.3	-12.3	-0.1
CCNc1ccc2noc3c2c1C(=O)c1ccccc1-3	-321.2	16.1	62.9*	11.8	-12.0	-14.6
CN(CC1CCCN(CCc2ccccc2F)C1)C(=O)c1cc2ccccc2o1 (centres undefined)	-2.9	-1.6	0.8	.	-0.6	-1.5
O=C(N/N=C/c1ccc(-c2ccc(S(=O)(=O)Nc3ncccn3)cc2)o1)c1cc2ccccc2cc1O	0.8	81.3*	85.5*	-18.1	38.9*	7.8
Cc1ccc(-c2ccc3c(c2)O[C@H](CN(C)Cc2cncnc2)[C@@H](C)CN([C@H](C)CO)S3(=O)=O)cc1	0.4	-4.8	2.2	.	-0.6	-0.2
CC1(C)CC(NC(=O)c2ccc(F)cc2)CC(C)(C)N1	-1.5	-2.0	-1.1	.	-6.9	-2.6
CC(=O)Nc1cc(-c2ccccc2)cn2c(-c3cccc(C(C)=O)c3)cnc12	1.8	-6.1	-12.7	.	-12.9	0.7
Cc1cc(C(=O)N2CCN(S(=O)(=O)c3ccccc3C#N)CC2)c(C)o1	1.1	2.4	4.6	-7.7	-1.5	-1.4
O=C(NC(=S)Nc1cc([N+](=O)[O-])ccc1O)c1ccc2c(c1)OCO2	14.3	0.9	-0.4	-4.8	-6.2	58.3*
C=C(C)C(=O)Oc1ccc(N=Nc2ccc(C)cc2)ccc1=O	11.4	11.2	95.4*	85.4*	47.5*	10.1
Cc1cc(C)c(S(=O)(=O)Nc2nccs2)c(C)c1	-1.3	-0.7	0.9	-9.6	42.5*	-0.6
O=C(COc1ccc(Cl)cc1Cl)Nc1ccc(-c2ccc(N3CCOCC3)nn2)cc1	-0.8	-0.2	1.6	3.3	55.5*	10.8
CCOc1ccc(N2CSC3=C(C#N)C(c4ccco4)CC(=O)N3C2)cc1 (centres undefined)	0.5	-1.9	3.8	-3.8	1.3	-0.7
O=C(COC(=O)c1ccccc1)Nc1cccc(S(=O)(=O)N2CCCCC2)c1	-1.2	-7.4	-0.1	-5.7	-4.5	0.5
COC(=O)c1ccc(N2CC3CNC(=O)C2(C(=O)OC)N3C)cc1 (centres undefined)	-0.6	-5.7	4.1	-3.0	-0.9	-1.6
O=C1NN=C(CSc2n[nH]c(=S)s2)CS1	-0.8	4.2	3.9	28.2	49.5*	0.2
COc1ccc(CNC(=O)CN2C(=O)NC3(CCCCCC3)C2=O)cc1OC	2.6	4.8	-2.8	-3.6	2.7	-0.5
Cc1ccc(-n2nnnc2SCC(=O)Nc2ccc3c(c2)COC3=O)cc1C	0.3	5.1	42.0	-6.1	40.2*	2.9
Cc1ccc(Cn2c(CCNc3nc(-c4ccc(C)cc4)cs3)nc3cc(C(=O)NCCCO)ccc32)cc1	-0.8	-0.8	-77.8	-3.0	51.9*	2.0
